The record followed here is ChEMBL document CHEMBL3792272, “Discovery of Potent and Orally Active Lipoprotein-Associated Phospholipase A2 (Lp-PLA2) Inhibitors as a Potential Therapy for Diabetic Macular Edema” (J Med Chem, 2016).

Holding throughout (format): ADME, organism-based
Data set [1] can be described thus: Cmax in Sprague-Dawley rat at 50 mg/kg, po after 0.5 to 24 hrs by LC-MS/MS analysis. Particulars: in vivo. Details: dose 50 mg/kg, route oral.
Data set [2] is described as follows: Tmax in Sprague-Dawley rat at 50 mg/kg, po after 0.5 to 24 hrs by LC-MS/MS analysis. Particulars: in vivo.
Data set [3] is described as follows: AUC (0 to 24 hrs) in Sprague-Dawley rat at 50 mg/kg, po after 0.5 to 24 hrs by LC-MS/MS analysis. Details: time < 24 hr, dose 50 mg/kg, route oral. Particulars: in vivo.
The nature of data set [4]: AUC (0 to 24 hrs) in Sprague-Dawley rat at 10 mg/kg, iv after 5 mins to 24 hrs by LC-MS/MS analysis. Also on record: time < 24 hr, dose 10 mg/kg, route intravenous. The note with it: in vivo. The essentials: (§1)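 Male SD rats, n=5 per group, single iv bolus: 5 mg/kg in 5% DMSO/5% Tween-80 in saline, or 10 mg/kg tartrate salt in water. Plasma sampled predose and at 5, 15, 30 min and 1, 3, 5, 7, 24 h. Drug measured by LC-MS. Parameters by noncompartmental analysis of mean concentrations.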

Data set [5] is described as follows: Volume of distribution at steady state in Sprague-Dawley rat at 10 mg/kg, iv after 5 mins to 24 hrs by LC-MS/MS analysis. The note with it: in vivo, read-out: Vdss. The essentials: as §1

As usually defined, the Cmax is the highest concentration seen after dosing. In general, Tmax refers to the time from dosing to the highest level. A word on the AUC(0-t): it is the area under the concentration-time curve up to a stated or last time point. A lower AUC(0-t) goes with less exposure.

SMILES strings stand for the structures.

In the case of `CCN(CC)CCN(Cc1ccc(-c2ccc(C(F)(F)F)cc2)cc1)C(=O)Cn1c(SCc2ccc(F)cc2)nc(=O)c2c1CCC2` [DARAPLADIB], in data set [1], the Cmax stood at 115 ng/mL. Also, in data set [2], the Tmax was determined as 4.2 h. The AUC(0-t) at 24 h in data set [3] is 1300 ng·h/mL; in data set [4], 1200 ng·h/mL. Also, the Vd in data set [5] came out at 34.4 L/kg.
